Measured values published in ChEMBL document CHEMBL1255483, “Intra- and extracellular activities of dicloxacillin against Staphylococcus aureus in vivo and in vitro” (Antimicrob Agents Chemother, 2010).
In brackets after ≈: the same amount, converted by molar mass. Activity calls are given as the source filed them. The rule behind the calls is not given here.

Columns and labels:
[1] = Ratio of fCmax in NMRI mouse at 80 mg/kg to MIC for Staphylococcus aureus E19977
[2] = system: Staphylococcus aureus; assay: Bactericidal activity against Staphylococcus aureus E19977 infected in human THP1 cells assessed as log reduction in bacterial count at 10 times MIC after 24 hrs by time-kill assay; assay type: functional, THP-1
Method in brief: (§1)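 Intracellular model in THP-1 macrophages: opsonized S. aureus was added at 4 bacteria per macrophage for 45 min. Non-phagocytized bacteria were removed by washing and brief PBS incubation with gentamicin (50 mg/liter). Cells were then incubated up to 24 h with a wide range of extracellular dicloxacillin concentrations. Result is change in log₁₀ CFU per mg cell protein from time zero. n = 3.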

[3] = Ratio of fCmax in NMRI mouse at 200 mg/kg administered every 6 hrs to MIC for Staphylococcus aureus E19977; assay type: functional
Method in brief: (§2)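 Free Cmax/MIC was modelled, not measured. Single-dose subcutaneous plasma curves from NMRI mice were projected to the multiple-dose regimens. Free fraction came from a square-root fit of unbound fraction versus total concentration. Binding was measured by ultrafiltration of mouse plasma spiked with 10–400 mg/liter and held 1 h at 37°C. MIC was for strain E19977.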

[4] = AUC (24 hrs) in NMRI mouse at 60 mg/kg, sc; assay type: ADME, organism-based; set-up: time < 24 hr, dose 60 mg/kg, route subcutaneous; conditions: plasma
Method in brief: (§3)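 Single subcutaneous DCX doses given to NMRI mice. Blood was collected into EDTA tubes, and plasma drug was assayed by microbiological bioassay with S. lutea ATCC 9391 (detection limit 1.5 mg/liter, linear to 100 mg/liter). Values came from noncompartmental analysis. Terminal half-life was fitted monoexponentially to the last four time points. AUC24 combined the trapezoidal rule over mean points with exact integration of the fitted curve extrapolated to 24 h.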

[5] = system: Staphylococcus aureus; assay: Bacteriostatic activity against Staphylococcus aureus ATCC 25923 infected in human THP-1 cells at MIC after 5 hrs; assay type: functional, organism-based
Method in brief: (§4)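 Human THP-1 macrophages were infected with opsonized S. aureus at 4 bacteria per macrophage for 45 min. Non-phagocytized bacteria were removed by washing and a brief incubation in PBS with gentamicin 50 mg/liter. Cells were then incubated up to 24 h with DCX over a wide range of extracellular concentrations. The read-out was Δlog CFU per mg cell protein versus time zero (n = 3), with sigmoidal fitting and Cstatic by interpolation.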

[6] = fT>MIC in Staphylococcus aureus E19977 infected NMRI mouse at 200 mg/kg administered every 6 hrs; assay type: functional
Method in brief: (§5)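 Calculated percentage of 24 h at steady state that free plasma DCX exceeds the strain MIC (microdilution, pH 7.4). Concentrations were simulated from single subcutaneous dose plasma curves in NMRI mice (S. lutea bioassay), adjusted with a square-root model of concentration-dependent free fraction from ultrafiltration. The regimen was dosed subcutaneously in mice infected intraperitoneally with 10^7.4 CFU, and peritoneal CFU were read after 24 h of therapy.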

[7] = Cmax in NMRI mouse at 30 mg/kg, sc; assay type: ADME, organism-based; set-up: dose 30 mg/kg, route subcutaneous; conditions: in vivo
Method in brief: (§6)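 Single subcutaneous dicloxacillin doses were given to NMRI mice. EDTA plasma was assayed by microbiological bioassay with S. lutea ATCC 9391 (detection limit 1.5 mg/liter, linear to 100 mg/liter, CV ~5%). Cmax was obtained by noncompartmental analysis.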

[8] = species: Mus musculus; assay: Protein binding in NMRI mouse at 10 mg/l by ultrafiltration; assay type: ADME, organism-based; conditions: in vivo
Method in brief: (§7)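 Plasma binding was measured by ultrafiltration. EDTA blood from healthy mice, or from NMRI mice infected intraperitoneally for 6 h with E19977, was spiked with DCX at 10–400 mg/liter, with PBS controls. Samples were held 1 h at 37°C, then centrifuged through 30-kDa filters at 3,000 × g for 8 min at 37°C. Total and filtrate drug were measured by S. lutea bioassay.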

[9] = fT>MIC in Staphylococcus aureus E19977 infected NMRI mouse at 400 mg/kg administered every 12 hrs; assay type: functional
Method in brief: as §5

[10] = system: Staphylococcus aureus; assay: Bactericidal activity against Staphylococcus aureus ATCC 25923 assessed as log reduction in bacterial count at 10 times MIC after 24 hrs by time-kill assay; assay type: functional
Method in brief: (§8)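 Broth time-kill: MSSA at 10⁶ CFU/ml exposed to a wide range of dicloxacillin concentrations. CFU counted after 5 and 24 h and expressed as change in log₁₀ CFU/ml from time zero. Multiples refer to the MIC by CLSI microdilution at pH 7.4. n = 3.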

[11] = Cmax in NMRI mouse at 300 mg/kg, sc; assay type: ADME, organism-based; set-up: dose 300 mg/kg, route subcutaneous; conditions: in vivo
Method in brief: as §6

[12] = Ratio of fCmax in NMRI mouse at 400 mg/kg administered every 12 hrs to MIC for Staphylococcus aureus E19977; assay type: functional
Method in brief: as §2

[13] = Ratio of fCmax in NMRI mouse at 120 mg/kg administered every 24 hrs to MIC for Staphylococcus aureus E19977; assay type: functional
Method in brief: as §2

[14] = system: Staphylococcus aureus; assay: Bactericidal activity against Staphylococcus aureus ATCC 25923 infected in human THP1 cells assessed as log reduction in bacterial count at 100 times MIC after 24 hrs by time-kill assay; assay type: functional, THP-1
Method in brief: as §1

[15] = species: Mus musculus; assay: Protein binding in NMRI mouse at 180 mg/l by ultrafiltration; assay type: ADME, organism-based; conditions: in vivo
Method in brief: as §7

[16] = fT>MIC in Staphylococcus aureus E19977 infected NMRI mouse at 120 mg/kg administered every 3 hrs; assay type: functional
Method in brief: as §5

[17] = system: Staphylococcus aureus; assay: Bacteriostatic activity against Staphylococcus aureus ATCC 25923 infected in human THP-1 cells at 100 times MIC after 5 hrs; assay type: functional, organism-based
Method in brief: as §4

[18] = Ratio of fAUC (24 hrs) in NMRI mouse at 200 mg/kg administered every 6 hrs to MIC for Staphylococcus aureus E19977; assay type: functional
Method in brief: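 Modeled free AUC over 24 h divided by the MIC, not measured directly. Single subcutaneous DCX doses were given to NMRI mice, and plasma was assayed by S. lutea bioassay. Noncompartmental analysis used trapezoidal mean points plus a fitted monoexponential extrapolated to 24 h. Free fraction came from a square-root fit to plasma ultrafiltration binding (10–400 mg/liter spike, 1 h, 37°C). The MIC was measured by broth microdilution at pH 7.4.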

[19] = system: Staphylococcus aureus; assay: Bacteriostatic activity against Staphylococcus aureus E19977 infected in human THP-1 cells at MIC after 5 hrs; assay type: functional, organism-based
Method in brief: as §4

[20] = system: Staphylococcus aureus; assay: Bactericidal activity against Staphylococcus aureus E19977 assessed as log change in bacterial count after 24 hrs; assay type: functional
Method in brief: (§9)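 Extracellular broth time- and concentration-kill test. The inoculum was ~10⁶ CFU/ml, exposed to a wide range of DCX concentrations, with CFU counted after 5 and 24 h. The read-out was Δlog CFU/ml versus time zero (mean ± SD, n = 3). A sigmoidal fit with slope 1 gave Emax and EC50. Cstatic was read by graphical interpolation as the concentration giving no change from the inoculum.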

[21] = AUC (24 hrs) in NMRI mouse at 300 mg/kg, sc; assay type: ADME, organism-based; set-up: time < 24 hr, dose 300 mg/kg, route subcutaneous; conditions: plasma
Method in brief: as §3

[22] = Ratio of fCmax in NMRI mouse at 160 mg/kg administered every 3 hrs to MIC for Staphylococcus aureus E19977; assay type: functional
Method in brief: as §2

[23] = system: Staphylococcus aureus; assay: Antimicrobial activity against Staphylococcus aureus ATCC 25923 after 24 hrs; assay type: functional, organism-based; conditions: ATCC 25923, 24 h
Method in brief: as §9

[24] = system: Staphylococcus aureus; assay: Bacteriostatic activity against Staphylococcus aureus ATCC 25923 at MIC between 5 to 24 hrs; assay type: functional, organism-based
Method in brief: as §9

[25] = system: Staphylococcus aureus; assay: Bactericidal activity against Staphylococcus aureus ATCC 25923 assessed as log reduction in bacterial count at 100 times MIC after 5 hrs by time-kill assay; assay type: functional
Method in brief: as §8

AUC at 24 h [4]: 70.4 µg·h/mL | fT>MIC [6]: 57.5% | Cmax [7]: 36 µg/mL | Activity [8]: 93.9% | fT>MIC [9]: 35.97% | Cmax [11]: 529 µg/mL | Activity [15]: 87.2% | fT>MIC [16]: 75.56% | fAUC/MIC [18]: 411.61 h | AUC at 24 h [21]: 726 µg·h/mL | EC50 [23]: 0.06 µg/mL (≈ 0.128 µM)
Compound: Cc1onc(-c2c(Cl)cccc2Cl)c1C(=O)N[C@@H]1C(=O)N2[C@@H]1SC(C)(C)[C@@H]2C(=O)O [DICLOXACILLIN]
Ratio [1]: 30.64 | FC [2]: <1 | Ratio [3]: 101.92 | Activity [5]: Active | FC [10]: 3 | Ratio [12]: 291.53 | Ratio [13]: 61.6 | FC [14]: <1 | Activity [17]: Active | Activity [19]: Active | Emax [20]: -3.81 deltalog10CFU/ml | Ratio [22]: 81.58 | Activity [24]: Active | FC [25]: <1
